Experimental findings from BindingDB's records for doi:10.1021/acs.jmedchem.5b01947 (Amgen, 2016) are described below.

Positions of bridges follow the written chain, without caps; N, C: chain ends. Residues, ends and D or L forms follow the SMILES beside them. Bounds are passed on as bounds.

The target of assay [1] is T1, Sodium channel protein type 5 subunit alpha (Homo sapiens, UniProt Q14524). Briefly: Inhibition of human Nav1.5 expressed in HEK293 cells assessed as inward peak current by ion-works quattro patch clamp electrophysiology method. The method in brief:
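Stable HEK293 line expressing human NaV1.5, recorded by population patch clamp on the IonWorks Quattro.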

Assay [2] deals with T1, Sodium channel protein type 5 subunit alpha. The assay is described as follows: Inhibition of human Nav1.5 expressed in HEK293 cells by whole cell patch clamp electrophysiology method. Put shortly:
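Stable HEK293 line expressing human NaV1.5. Peptides were used only at >95% purity with the correct m/z, and were quantified by chemiluminescent nitrogen detection against a caffeine standard curve.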

Assay [3] deals with Sodium channel protein type 9 subunit alpha (Homo sapiens, UniProt Q15858). Briefly: Inhibition of human Nav1.7 expressed in HEK293 cells by whole cell patch clamp electrophysiology method.
Chain of Sodium channel protein type 9 subunit alpha (Q15858 whole entry): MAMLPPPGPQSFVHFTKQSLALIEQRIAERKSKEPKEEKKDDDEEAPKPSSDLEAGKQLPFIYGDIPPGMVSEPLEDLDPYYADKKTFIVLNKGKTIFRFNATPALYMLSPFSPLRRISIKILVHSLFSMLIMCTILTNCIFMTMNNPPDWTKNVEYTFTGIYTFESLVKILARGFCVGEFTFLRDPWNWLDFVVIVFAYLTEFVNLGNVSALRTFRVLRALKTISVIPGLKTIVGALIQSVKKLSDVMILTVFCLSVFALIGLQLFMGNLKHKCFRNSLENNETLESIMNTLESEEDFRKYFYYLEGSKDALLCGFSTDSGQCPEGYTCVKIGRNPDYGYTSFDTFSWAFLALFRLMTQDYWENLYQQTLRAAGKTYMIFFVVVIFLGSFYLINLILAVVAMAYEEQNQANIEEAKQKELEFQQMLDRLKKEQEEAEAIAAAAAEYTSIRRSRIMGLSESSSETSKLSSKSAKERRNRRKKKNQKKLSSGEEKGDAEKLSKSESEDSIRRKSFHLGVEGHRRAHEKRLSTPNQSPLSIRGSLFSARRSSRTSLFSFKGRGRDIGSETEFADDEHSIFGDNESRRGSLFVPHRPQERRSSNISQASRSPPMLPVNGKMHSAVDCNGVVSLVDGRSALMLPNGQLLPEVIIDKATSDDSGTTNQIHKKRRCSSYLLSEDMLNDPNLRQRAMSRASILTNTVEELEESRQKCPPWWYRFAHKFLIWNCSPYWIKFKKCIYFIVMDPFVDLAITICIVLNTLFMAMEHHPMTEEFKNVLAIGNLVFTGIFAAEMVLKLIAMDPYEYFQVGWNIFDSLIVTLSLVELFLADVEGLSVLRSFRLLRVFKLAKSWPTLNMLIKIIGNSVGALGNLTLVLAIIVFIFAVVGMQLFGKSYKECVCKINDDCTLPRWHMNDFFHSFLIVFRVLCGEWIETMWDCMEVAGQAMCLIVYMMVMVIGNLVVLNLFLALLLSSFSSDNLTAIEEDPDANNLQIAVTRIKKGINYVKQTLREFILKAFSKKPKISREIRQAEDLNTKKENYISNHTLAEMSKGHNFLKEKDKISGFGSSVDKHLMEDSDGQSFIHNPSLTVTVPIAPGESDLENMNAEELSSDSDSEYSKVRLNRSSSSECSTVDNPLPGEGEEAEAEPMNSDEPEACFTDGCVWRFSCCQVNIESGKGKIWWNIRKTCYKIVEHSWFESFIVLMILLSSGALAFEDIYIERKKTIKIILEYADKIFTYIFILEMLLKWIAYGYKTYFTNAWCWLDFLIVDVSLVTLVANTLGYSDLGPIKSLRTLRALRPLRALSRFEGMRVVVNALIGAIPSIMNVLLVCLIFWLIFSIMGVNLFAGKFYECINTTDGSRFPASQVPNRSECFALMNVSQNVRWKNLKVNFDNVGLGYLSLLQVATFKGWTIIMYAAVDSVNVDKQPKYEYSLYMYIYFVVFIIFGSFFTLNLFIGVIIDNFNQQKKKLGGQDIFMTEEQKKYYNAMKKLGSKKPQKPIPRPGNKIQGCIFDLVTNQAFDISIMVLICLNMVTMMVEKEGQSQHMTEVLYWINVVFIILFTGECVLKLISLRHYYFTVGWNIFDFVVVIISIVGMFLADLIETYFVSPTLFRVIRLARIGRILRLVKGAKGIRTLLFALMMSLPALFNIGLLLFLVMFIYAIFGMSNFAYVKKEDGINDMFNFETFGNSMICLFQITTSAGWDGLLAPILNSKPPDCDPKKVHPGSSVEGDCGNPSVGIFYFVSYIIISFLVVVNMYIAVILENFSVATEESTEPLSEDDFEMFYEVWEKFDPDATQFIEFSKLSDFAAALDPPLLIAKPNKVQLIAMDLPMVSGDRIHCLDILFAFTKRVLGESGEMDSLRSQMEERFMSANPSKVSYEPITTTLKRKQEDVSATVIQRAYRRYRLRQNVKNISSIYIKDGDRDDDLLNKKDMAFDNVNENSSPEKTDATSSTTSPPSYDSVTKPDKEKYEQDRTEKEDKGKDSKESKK

T1 sequence (Q14524 whole entry): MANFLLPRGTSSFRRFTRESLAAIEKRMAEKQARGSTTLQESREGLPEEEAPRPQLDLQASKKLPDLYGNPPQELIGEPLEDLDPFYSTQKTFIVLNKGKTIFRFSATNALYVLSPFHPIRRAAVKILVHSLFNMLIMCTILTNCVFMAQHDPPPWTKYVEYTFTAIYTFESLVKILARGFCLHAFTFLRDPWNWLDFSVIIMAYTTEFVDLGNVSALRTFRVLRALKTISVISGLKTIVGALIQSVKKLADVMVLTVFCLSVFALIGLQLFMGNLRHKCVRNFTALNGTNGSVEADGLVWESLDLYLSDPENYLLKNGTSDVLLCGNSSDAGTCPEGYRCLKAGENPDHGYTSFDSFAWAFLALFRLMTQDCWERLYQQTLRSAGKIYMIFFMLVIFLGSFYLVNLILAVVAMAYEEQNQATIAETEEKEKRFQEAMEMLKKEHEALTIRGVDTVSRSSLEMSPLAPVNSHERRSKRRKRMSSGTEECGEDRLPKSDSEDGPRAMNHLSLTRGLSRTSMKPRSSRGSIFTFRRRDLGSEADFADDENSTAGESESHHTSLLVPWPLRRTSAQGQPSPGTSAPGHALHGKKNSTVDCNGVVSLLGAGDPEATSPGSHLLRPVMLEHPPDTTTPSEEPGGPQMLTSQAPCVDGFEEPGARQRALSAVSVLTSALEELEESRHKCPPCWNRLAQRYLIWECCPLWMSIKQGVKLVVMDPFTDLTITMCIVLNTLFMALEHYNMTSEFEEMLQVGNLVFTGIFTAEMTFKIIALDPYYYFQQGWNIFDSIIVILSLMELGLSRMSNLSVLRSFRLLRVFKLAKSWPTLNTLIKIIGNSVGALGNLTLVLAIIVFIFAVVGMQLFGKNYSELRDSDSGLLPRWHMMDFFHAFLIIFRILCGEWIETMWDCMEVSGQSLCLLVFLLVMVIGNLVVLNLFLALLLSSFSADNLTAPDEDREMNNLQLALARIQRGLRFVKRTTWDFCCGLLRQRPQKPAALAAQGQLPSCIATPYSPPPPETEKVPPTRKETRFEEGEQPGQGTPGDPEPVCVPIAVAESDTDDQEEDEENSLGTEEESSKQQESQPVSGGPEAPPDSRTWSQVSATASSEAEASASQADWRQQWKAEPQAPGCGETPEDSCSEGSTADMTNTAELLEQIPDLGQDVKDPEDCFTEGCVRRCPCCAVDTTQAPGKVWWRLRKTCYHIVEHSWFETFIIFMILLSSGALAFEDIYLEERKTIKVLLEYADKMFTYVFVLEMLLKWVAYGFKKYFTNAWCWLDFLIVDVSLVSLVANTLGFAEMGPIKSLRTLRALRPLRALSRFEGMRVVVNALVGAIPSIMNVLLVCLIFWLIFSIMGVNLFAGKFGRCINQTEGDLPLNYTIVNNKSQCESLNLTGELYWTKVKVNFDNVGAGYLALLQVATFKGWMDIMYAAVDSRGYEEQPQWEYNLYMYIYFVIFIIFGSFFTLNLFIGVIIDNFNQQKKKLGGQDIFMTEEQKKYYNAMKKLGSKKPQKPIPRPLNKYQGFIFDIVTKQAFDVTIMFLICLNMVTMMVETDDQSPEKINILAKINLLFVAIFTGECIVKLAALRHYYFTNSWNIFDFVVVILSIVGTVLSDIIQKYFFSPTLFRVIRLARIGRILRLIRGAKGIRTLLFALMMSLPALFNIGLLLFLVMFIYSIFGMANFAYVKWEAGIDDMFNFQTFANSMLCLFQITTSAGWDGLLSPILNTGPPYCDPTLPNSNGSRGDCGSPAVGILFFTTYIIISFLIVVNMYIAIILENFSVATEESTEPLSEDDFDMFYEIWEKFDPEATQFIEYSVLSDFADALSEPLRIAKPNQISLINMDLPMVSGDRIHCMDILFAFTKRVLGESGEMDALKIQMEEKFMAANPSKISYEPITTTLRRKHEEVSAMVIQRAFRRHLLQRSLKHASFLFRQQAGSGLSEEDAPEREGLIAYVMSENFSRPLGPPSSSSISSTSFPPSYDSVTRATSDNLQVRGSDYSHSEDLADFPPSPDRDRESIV

With `CC[C@H](C)[C@@H]1NC(=O)[C@@H]2CSSC[C@@H]3NC(=O)[C@H](C(C)C)NC(=O)[C@H](CC(C)C)NC(=O)[C@H](CC(N)=O)NC(=O)[C@@H]4CCCN4C(=O)[C@H](CCCNC(=N)N)NC(=O)[C@H](CSSC[C@H](NC(=O)[C@@H](N)CC(=O)O)C(=O)N[C@@H](CCC(=O)O)C(=O)NCC(=O)N[C@@H](Cc4ccccc4)C(=O)N[C@@H](CCSC)C(=O)N[C@@H](CCCNC(=N)N)C(=O)N[C@@H](CCCCN)C(=O)N2)NC(=O)[C@H](CSSC[C@@H](C(=O)N[C@@H](CCCCN)C(=O)N[C@@H](Cc2ccc(O)cc2)C(=O)N[C@H](C(=O)N[C@@H](Cc2ccccc2)C(N)=O)C(C)C)NC(=O)[C@H](Cc2c[nH]c4ccccc24)NC(=O)[C@H](CCCCN)NC(=O)[C@H](Cc2cnc[nH]2)NC(=O)[C@H]([C@@H](C)O)NC(=O)[C@H](CCCNC(=N)N)NC(=O)[C@H](CO)NC3=O)NC(=O)[C@H](CCCCN)NC(=O)[C@H](CC(=O)O)NC(=O)[C@H](CC(N)=O)NC(=O)[C@H](CC(=O)O)NC(=O)[C@@H]2CCCN2C1=O` (H-DCEGFMRKCIPDNDKCCRPNLVCSRTHKWCKYVF-NH2; disulfide 2-17, 9-23, 16-30), the 50% inhibitory concentration (IC50) in assay [1] is above 5000 nM.

Regarding `CC[C@H](C)[C@@H]1NC(=O)[C@@H]2CSSC[C@@H]3NC(=O)[C@H](C(C)C)NC(=O)[C@H](CC(C)C)NC(=O)[C@H](CC(N)=O)NC(=O)[C@@H]4CCCN4C(=O)[C@H](CCCNC(=N)N)NC(=O)[C@H](CSSC[C@H](NC(=O)[C@@H](N)CC(=O)O)C(=O)N[C@@H](CC(C)C)C(=O)NCC(=O)N[C@@H](Cc4ccccc4)C(=O)N[C@@H](CCSC)C(=O)N[C@@H](CCCNC(=N)N)C(=O)N[C@@H](CCCCN)C(=O)N2)NC(=O)[C@H](CSSC[C@@H](C(=O)N[C@@H](CCCCN)C(=O)N[C@@H](Cc2ccc(O)cc2)C(=O)N[C@H](C(=O)N[C@@H](Cc2ccccc2)C(=O)N[C@@H](Cc2c[nH]c4ccccc24)C(N)=O)C(C)C)NC(=O)[C@H](Cc2c[nH]c4ccccc24)NC(=O)[C@H](CCCCN)NC(=O)[C@H](Cc2c[nH]cn2)NC(=O)[C@H]([C@@H](C)O)NC(=O)[C@H](CCCNC(=N)N)NC(=O)[C@H](CO)NC3=O)NC(=O)[C@H](CCCCN)NC(=O)[C@H](CC(=O)O)NC(=O)[C@H](CC(N)=O)NC(=O)[C@H](CC(=O)O)NC(=O)[C@@H]2CCCN2C1=O`, the IC50 in assay [1] is above 5000 nM; in assay [2] it was 2700 nM; in assay [3], 10 nM.
